{
  "source": "paper PMC2916634",
  "about": "(Biochemistry, 2010)",
  "molecules": {"B1": {"name": "CYP33 RRM domain (T3-K83), wild type (domain or fragment, human, UniProt Q9UNP9 3-83, looked up)", "chain": "TTKRVLYVGGLAEEVDDKVLHAAFIPFGDITDIQIPLDYETEKHRGFAFVEFELAEDAAAAIDNMNESELFGRTIRVNLAK"}, "B2": {"name": "MLL PHD3 (third PHD finger of MLL), wild type (domain or fragment, human, UniProt Q03164 1564-1628, looked up)", "chain": "AKGNFCPLCDKCYDDDDYESKMMQCGKCDRWVHSKCENLSDEMYEILSNLPESVAYTCVNCTERH"}},
  "key": {"[1]": {"system": "C-MYC", "assay": "Q-RT-PCR of C-MYC expression in HEK293T cells", "format": "cell-based", "settings": "48 h after transfection, normalized to β2M, vs empty vector", "method_in_brief": "(§1)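 HEK293T cells transfected with Lipofectamine 2000 using pCEP4 empty vector, FLAG-tagged wild-type CYP33 or PPIase-dead CYP33 (R191A/F196A). At 48 h, RNA extracted with Trizol and reverse-transcribed. qPCR run in triplicate. cDNA levels normalized to β2M by the comparative Ct method.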"}, "[2]": {"system": "HOXC8 promoter", "assay": "Chromatin immunoprecipitation at HOXC8 promoter in HEK293T cells", "format": "cell-based", "settings": "ChIP, 48 h after transfection, CYP33 overexpression vs empty vector", "method_in_brief": "(§2)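 HEK293T cells transfected with empty vector or pCEP4-CYP33 by lipofectamine, then formalin-fixed at 48 h. Chromatin immunoprecipitated with anti-histone H3, anti-H3K4me3, anti-acetyl-H3 (K9/K14) or IgG control antibodies. Recovered DNA quantified by qPCR at MLL target gene promoters. Fold occupancy normalized to input DNA.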"}, "[3]": {"system": "CDKN1B promoter", "assay": "Chromatin immunoprecipitation at CDKN1B promoter in HEK293T cells", "format": "cell-based", "settings": "ChIP, 48 h after transfection, CYP33 overexpression vs empty vector", "method_in_brief": "as §2"}, "[4]": {"system": "CDKN1B", "assay": "Q-RT-PCR of CDKN1B expression in HEK293T cells", "format": "cell-based", "settings": "48 h after transfection, normalized to β2M, vs empty vector", "method_in_brief": "as §1"}, "[5]": {"system": "HOXA9", "assay": "Q-RT-PCR of HOXA9 expression in HEK293T cells", "format": "cell-based", "settings": "48 h after transfection, normalized to β2M, vs empty vector", "method_in_brief": "as §1"}, "[6]": {"system": "HOXC8", "assay": "Q-RT-PCR of HOXC8 expression in HEK293T cells", "format": "cell-based", "settings": "48 h after transfection, normalized to β2M, vs empty vector", "method_in_brief": "as §1"}, "[7]": {"biological_target": "MLL PHD3 V1617A mutant (human, UniProt Q03164 1564-1628, V1617A)", "assay": "ITC"}, "[8]": {"biological_target": "B2", "assay": "ITC"}, "[9]": {"biological_target": "B1", "assay": "ITC"}, "[10]": {"biological_target": "PHD3−CYP33 RRM complex (PHD3 saturated with CYP33 RRM) (human, UniProt Q03164 1564-1628; Q9UNP9 3-83)", "assay": "ITC"}, "[11]": {"system": "PHD3", "settings": "yeast two-hybrid assay, co-immunoprecipitation, and GST pull-down; cited from earlier work"}, "[12]": {"biological_target": "W1594A PHD3 (Homo sapiens, UniProt Q03164, W1594A)", "assay": "ITC binding to PHD3 W1594A mutant"}, "[13]": {"assay": "15N−1H HSQC structural integrity of mutants", "format": "physicochemical", "settings": "15N−1H HSQC of mutant vs wild type, 30 °C, pH 6.9"}, "[14]": {"biological_target": "PHD3 (MLL PHD3, wild-type) (Homo sapiens, UniProt Q03164)", "assay": "ITC binding of H3K4me3 peptide or CYP33 RRM", "settings": "CYP33 RRM Ala mutant to wild-type PHD3"}},
  "note": "Ends that are not written are not given here. Me3 = Me3: trimethyl-lysine (trimethylated lysine)",
  "data": [
    {"molecule": "CYP33: Human nuclear Cyclophilin33, full-length; FLAG-tagged wild-type expressed from pCEP4 plasmid in HEK293T cells", "values": [
      {"measurement": "C-MYC expression", "setting": "[1]", "result": "markedly downregulated"},
      {"measurement": "H3K4me3 mark", "setting": "[2]", "result": "reduced"},
      {"measurement": "histone H3 density", "setting": "[2]", "result": "increase"},
      {"measurement": "H3K4me3 mark", "setting": "[3]", "result": "reduced"},
      {"measurement": "H3 acetylation level (K9 and K14)", "setting": "[3]", "result": "reduced"},
      {"measurement": "histone H3 density", "setting": "[3]", "result": "increase"},
      {"measurement": "CDKN1B expression", "setting": "[4]", "result": "markedly downregulated"},
      {"measurement": "HOXA9 expression", "setting": "[5]", "result": "markedly downregulated"},
      {"measurement": "HOXC8 expression", "setting": "[6]", "result": "markedly downregulated"}
    ]},
    {"molecule": "CYP33 mutant (R191A/F196A)", "values": [
      {"measurement": "C-MYC expression", "setting": "[1]", "result": "no longer downregulated"},
      {"measurement": "CDKN1B expression", "setting": "[4]", "result": "no longer downregulated"},
      {"measurement": "HOXA9 expression", "setting": "[5]", "result": "no longer downregulated"},
      {"measurement": "HOXC8 expression", "setting": "[6]", "result": "no longer downregulated"}
    ]},
    {"molecule": "B1", "values": [
      {"measurement": "fold decrease in affinity against wild-type PHD3", "setting": "[7]", "result": "~6.2", "unit": "fold"}
    ]},
    {"molecule": "CYP33 RRM F49A mutant (domain or fragment, human, UniProt Q9UNP9 3-83, looked up) TTKRVLYVGGLAEEVDDKVLHAAFIPFGDITDIQIPLDYETEKHRGAAFVEFELAEDAAAAIDNMNESELFGRTIRVNLAK", "values": [
      {"measurement": "fold decrease in affinity against wild-type CYP33 RRM", "setting": "[8]", "result": "~14", "unit": "fold"}
    ]},
    {"molecule": "CYP33 RRM L39A mutant (domain or fragment, human, UniProt Q9UNP9 3-83, looked up) TTKRVLYVGGLAEEVDDKVLHAAFIPFGDITDIQIPADYETEKHRGFAFVEFELAEDAAAAIDNMNESELFGRTIRVNLAK", "values": [
      {"measurement": "fold decrease in affinity against wild-type CYP33 RRM", "setting": "[8]", "result": "~4.3", "unit": "fold"}
    ]},
    {"molecule": "B2", "values": [
      {"measurement": "Kd", "setting": "[9]", "result": 14.7, "unit": "µM"}
    ]},
    {"molecule": "MLL PHD3 W1594A mutant (domain or fragment, human, UniProt Q03164 1564-1628, looked up) AKGNFCPLCDKCYDDDDYESKMMQCGKCDRAVHSKCENLSDEMYEILSNLPESVAYTCVNCTERH", "values": [
      {"measurement": "Kd", "setting": "[9]", "result": 19.6, "unit": "µM"}
    ]},
    {"molecule": "MLL PHD3 Y1619A mutant (domain or fragment, human, UniProt Q03164 1564-1628, looked up) AKGNFCPLCDKCYDDDDYESKMMQCGKCDRWVHSKCENLSDEMYEILSNLPESVAATCVNCTERH", "values": [
      {"measurement": "binding result", "setting": "[9]", "result": "binds"}
    ]},
    {"molecule": "ARTK(Me3)QTARKSTGGKAY (not fully specified)", "note": "[Histone H3 peptide (residues 1-15) trimethylated at K4]", "values": [
      {"measurement": "fold increase in Kd against PHD3 alone", "setting": "[10]", "result": "~5.7", "unit": "fold"},
      {"measurement": "stoichiometry N", "setting": "[8]", "result": 1}
    ]},
    {"molecule": "CYP33 RRM: RRM domain of CYP33 spanning residues T3−K83 (protein, left off: GST, end not stated, cleaved) TTKRVLYVGGLAEEVDDKVLHAAFIPFGDITDIQIPLDYETEKHRGFAFVEFELAEDAAAAIDNMNESELFGRTIRVNLAK", "values": [
      {"measurement": "interaction with PHD3", "setting": "[11]", "result": "interacts"},
      {"measurement": "Kd", "setting": "[12]; 25 °C, pH 7.2, CYP33 RRM to W1594A PHD3", "result": 19.6, "unit": "µM"},
      {"measurement": "fold weaker Kd vs wild-type PHD3", "setting": "[12]; CYP33 RRM to W1594A PHD3", "result": "~1.3", "unit": "fold"}
    ]},
    {"molecule": "V1617A: MLL PHD3 with V1617 mutated to alanine (protein, left off: GST, end not stated, cleaved) AKGNFCPLCDKCYDDDDYESKMMQCGKCDRWVHSKCENLSDEMYEILSNLPESAAYTCVNCTERH", "values": [
      {"measurement": "effect of mutation on structure", "setting": "[13]", "result": "does not affect the structural stability of PHD3"}
    ]},
    {"molecule": "Y1619A: MLL PHD3 with Y1619 mutated to alanine (protein, left off: GST, end not stated, cleaved) AKGNFCPLCDKCYDDDDYESKMMQCGKCDRWVHSKCENLSDEMYEILSNLPESVAATCVNCTERH", "values": [
      {"measurement": "effect of mutation on structure", "setting": "[13]", "result": "disruption of the overall fold"}
    ]},
    {"molecule": "L39A (protein, left off: GST, end not stated, cleaved) TTKRVLYVGGLAEEVDDKVLHAAFIPFGDITDIQIPADYETEKHRGFAFVEFELAEDAAAAIDNMNESELFGRTIRVNLAK", "values": [
      {"measurement": "effect of mutation on structure", "setting": "[13]", "result": "without disrupting the structure"}
    ]},
    {"molecule": "F49A (protein, left off: GST, end not stated, cleaved) TTKRVLYVGGLAEEVDDKVLHAAFIPFGDITDIQIPLDYETEKHRGAAFVEFELAEDAAAAIDNMNESELFGRTIRVNLAK", "values": [
      {"measurement": "effect of mutation on structure", "setting": "[13]", "result": "without disrupting the structure"}
    ]},
    {"molecule": "K45A (protein, left off: GST, end not stated, cleaved) TTKRVLYVGGLAEEVDDKVLHAAFIPFGDITDIQIPLDYETEAHRGFAFVEFELAEDAAAAIDNMNESELFGRTIRVNLAK", "values": [
      {"measurement": "interaction with PHD3", "setting": "[14]", "result": "did not abrogate the interaction"}
    ]},
    {"molecule": "R47A (protein, left off: GST, end not stated, cleaved) TTKRVLYVGGLAEEVDDKVLHAAFIPFGDITDIQIPLDYETEKHAGFAFVEFELAEDAAAAIDNMNESELFGRTIRVNLAK", "values": [
      {"measurement": "interaction with PHD3", "setting": "[14]", "result": "did not abrogate the interaction"}
    ]}
  ]
}
